For data set [1], the species on record is Rattus norvegicus. In words: Inhibition of ribonucleotide reductase purified from rat Novikoff hepatoma assessed as inhibition of [3H]CDP to [3H]dCDP conversion after 40 mins. A digest of the protocol: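 Ribonucleotide reductase was partially purified from Novikoff hepatoma. The 0.34 mL mix held 3 µCi [3H]CDP (14–19 Ci/mmol), 3.3 mM ATP, 5.9 mM MgCl2, 8.8 mM Hepes pH 7.5, 15 mM DTT and 0.4–1.3 mg enzyme protein, incubated 40 min at 30 °C. Vehicle was water, ≤1% ethanol or 2% DMSO. Each inhibitor was tested at ≥3 concentrations, with actives repeated. ID50 was read from graphs.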

Data set [2] has as its system L1210. In words: Antitumor activity against mouse L1210 cells allografted in C6D2F1 mouse at 100 to 1000 mg/kg, ip for 8 days starting from day 1 of challenge relative to control. The note with it: dose mg/kg 100-1000; route intraperitoneal.
The subject of data set [3] is L1210. Nature of the data set: Antitumor activity against ip dosed mouse L1210 cells allografted in C6D2F1 mouse assessed as dose to achieve maximum life span administered for 8 days starting from day 1 of challenge. The class given is functional. The method in brief: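 L1210 leukemia propagated in DBA/2 mice; diluted ascitic fluid (0.10 mL, 10^5 cells) injected ip into female C6D2F1 mice (~20 g) on day 0. Compounds given ip once daily for 8 days from day 1, generally three doses in the 100–1000 mg/kg range, 8 mice per dose; other doses per toxicity. Read-out: life span as T/C %.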

The subject of data set [4] is L1210. In words: Antitumor activity against mouse L1210 cells allografted in C6D2F1 mouse at 200 mg/kg, ip for 8 days starting from day 1 of challenge relative to control. Format: functional. As to conditions: route intraperitoneal.
In data set [5] the test system is L1210. In words: Antitumor activity against mouse L1210 cells allografted in C6D2F1 mouse at 500 mg/kg, ip for 8 days starting from day 1 of challenge relative to control. The class given is functional. The note with it: route intraperitoneal.
Data set [6] deals with L1210. Nature of the data set: Antitumor activity against mouse L1210 cells allografted in C6D2F1 mouse at 1000 mg/kg, ip for 8 days starting from day 1 of challenge relative to control. The class given is functional. The note with it: route intraperitoneal.
The test system of data set [7] is L1210. In words: Antitumor activity against mouse L1210 cells allografted in C6D2F1 mouse at 700 mg/kg, ip for 8 days starting from day 1 of challenge relative to control. The note with it: route intraperitoneal. Format: functional.
For data set [8], the system named is L1210. Nature of the data set: Antitumor activity against mouse L1210 cells allografted in C6D2F1 mouse at 600 mg/kg, ip for 8 days starting from day 1 of challenge relative to control. The class given is functional. As to conditions: route intraperitoneal.
For data set [9], the system named is L1210. Nature of the data set: Antitumor activity against mouse L1210 cells allografted in C6D2F1 mouse at 300 mg/kg, ip for 8 days starting from day 1 of challenge relative to control. The class given is functional. As to conditions: route intraperitoneal.
The subject of data set [10] is Mus musculus. In words: Toxicity in mouse L1210 cells allografted C6D2F1 mouse at 500 mg/kg, ip for 8 days measured on day 3. The class given is organism-based. Also on record: dose 500 mg/kg, route intraperitoneal. As to conditions: in vivo, 192 h.
Data set [11] has as its system L1210. Nature of the data set: Antitumor activity against mouse L1210 cells allografted in C6D2F1 mouse at 450 mg/kg, ip for 8 days starting from day 1 of challenge relative to control. As to conditions: route intraperitoneal. Format: functional.
The test system of data set [12] is L1210. In words: Antitumor activity against mouse L1210 cells allografted in C6D2F1 mouse at 400 mg/kg, ip for 8 days starting from day 1 of challenge relative to control. Format: functional. The note with it: route intraperitoneal.
In data set [13] the test system is L1210. Nature of the data set: Antitumor activity against mouse L1210 cells allografted in C6D2F1 mouse at 100 mg/kg, ip for 8 days starting from day 1 of challenge relative to control. The class given is functional. As to conditions: route intraperitoneal.
In data set [14] the test system is L1210. In words: Antitumor activity against mouse L1210 cells allografted in C6D2F1 mouse at 800 mg/kg, ip for 8 days starting from day 1 of challenge relative to control. The class given is functional. The note with it: route intraperitoneal.
The subject of data set [15] is Mus musculus. In words: Toxicity in mouse L1210 cells allografted C6D2F1 mouse at 800 mg/kg, ip for 8 days measured on day 2. Format: organism-based. Also on record: dose 800 mg/kg, route intraperitoneal. The note with it: in vivo, 192 h.
Data set [16] deals with L1210. In words: Antitumor activity against mouse L1210 cells allografted in C6D2F1 mouse at 320 mg/kg, ip for 8 days starting from day 1 of challenge relative to control. Format: functional. As to conditions: route intraperitoneal.
The species named for data set [17] is Rattus norvegicus. Nature of the data set: Ratio of hydroxyurea ID50 to compound ID50 for ribonucleotide reductase purified from rat Novikoff hepatoma assessed as inhibition of [3H]CDP to [3H]dCDP conversion after 40 mins.
Data set [18] concerns L1210. Nature of the data set: Antitumor activity against mouse L1210 cells allografted in C6D2F1 mouse at 63 mg/kg, ip for 8 days starting from day 1 of challenge relative to control. The class given is functional. The note with it: route intraperitoneal.
Data set [19] deals with L1210. Nature of the data set: Antitumor activity against mouse L1210 cells allografted in C6D2F1 mouse at 125 mg/kg, ip for 8 days starting from day 1 of challenge relative to control. Format: functional. The note with it: route intraperitoneal.
The test system of data set [20] is L1210. In words: Antitumor activity against mouse L1210 cells allografted in C6D2F1 mouse at 75 mg/kg, ip for 8 days starting from day 1 of challenge relative to control. As to conditions: route intraperitoneal. Format: functional.
Data set [21] has as its system L1210. In words: Antitumor activity against mouse L1210 cells allografted in C6D2F1 mouse at 139 mg/kg, ip bid at interval of 3 hrs between each dosing for 8 days starting from day 1 of challenge relative to control. Format: functional. The note with it: route intraperitoneal. The method in brief:
(§1)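 Mice were female C6D2F1 of about 20 g, inoculated ip on day 0 with 10^5 L1210 ascites cells grown in DBA/2 mice. Drug was given ip twice daily at 139 mg/kg per dose for 8 days, varying the interval between the two daily injections. Read-out is the T/C % of life span.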

For data set [22], the system named is L1210. In words: Antitumor activity against mouse L1210 cells allografted in C6D2F1 mouse at 139 mg/kg, ip bid at interval of 5 hrs between each dosing for 8 days starting from day 1 of challenge relative to control. Format: functional. As to conditions: route intraperitoneal. The method in brief:
as §1

Data set [23] has as its system L1210. In words: Antitumor activity against mouse L1210 cells allografted in C6D2F1 mouse at 139 mg/kg, ip bid at interval of 7 hrs between each dosing for 8 days starting from day 1 of challenge relative to control. Format: functional. The note with it: route intraperitoneal. The method in brief:
as §1

In data set [24] the test system is L1210. In words: Antitumor activity against mouse L1210 cells allografted in C6D2F1 mouse at 139 mg/kg, ip bid at interval of 1 hr between each dosing for 8 days starting from day 1 of challenge relative to control. The class given is functional. As to conditions: route intraperitoneal. A digest of the protocol:
as §1

The record followed here is ChEMBL document CHEMBL3227962, “Synthesis of hydroxy- and amino-substituted benzohydroxamic acids: inhibition of ribonucleotide reductase and antitumor activity” (J Med Chem, 1979).

Take `Nc1cccc(C(=O)NO)c1`: the ID50 in data set [1] worked out at 350 µM. Besides, the T/C – broadly, the result in the treated group divided by that in the control group, in per cent – in data set [2] is recorded as 110%. In data set [3], the Activity was 500 mg/kg.
The like results for `Nc1ccc(C(=O)NO)cc1N` were, in that order, 40 µM, 140% and 300 mg/kg.
Consider `O=C(NO)c1cccc(O)c1`, for which the T/C in [4] is 123%; in data set [2], 177%; in data set [5], 177%; in data set [6], 68%; in data set [7] it was 148%; in data set [8], 156%. In addition, the ID50 in data set [1] amounted to 350 µM. In addition, the Activity in data set [3] was determined as 500 mg/kg.
For `O=C(NO)c1ccc(O)cc1`, the ID50 in data set [1] worked out at 250 µM. In data set [2], this compound displayed a T/C of 124%. Moreover, the Activity in [3] turned out to be 400 mg/kg.
The like results for `O=C(NO)c1cc(O)ccc1O` were, in that order, 200 µM, 130% and 300 mg/kg.
`O=C(NO)c1cc(O)cc(O)c1`: in data set [1], the ID50 came out at 400 µM. The compound also registered a T/C in [2] of 152%. Besides, the Activity in [3] amounted to 1000 mg/kg.
The like results for `Nc1ccc(C(=O)NO)cc1` were, in that order, 150 µM, 162% and 500 mg/kg.
Taken in the same sequence, the figures for `O=C(NO)c1ccc(O)cc1O` were 250 µM, 142% and 500 mg/kg.
The like results for `O=C(NO)c1ccccc1O` [SALICYLHYDROXAMIC ACID] were, in that order, 150 µM, 147% and 500 mg/kg.
For `O=C(NO)c1cccc(O)c1O`, the T/C in [4] turned out to be 136%; in data set [9], 107%; in [2], 136%; in data set [5], 100%; in data set [11], 103%. Also, in data set [1], the ID50 was found to be 8 µM. The Activity entry is “Toxic” in [10] and 200 mg/kg in data set [3].
As to `O=C(NO)c1ccc(O)c(O)c1`, the T/C in data set [9] is recorded as 156%; in [12], 154%; in data set [2], 203%; in [5], 184%; in data set [13], 125%; in [14] it was 28%. In [8], this compound came in with a T/C of 203%. Moreover, the ID50 in data set [1] is 30 µM. Further, the Activity entry was “Toxic” in [15] and 600 mg/kg in data set [3].
For the compound `O=C(NO)c1ccc(O)c(O)c1O`, the T/C worked out at 108% in [4]; 92% in data set [9]; 46% in data set [16]; 130% in data set [2]; 111% in [18]; 130% in [19]. The T/C in data set [20] amounted to 109%. Moreover, in data set [1], the ID50 was determined as 3.5 µM. Besides, the Ratio in data set [17] came to 140. In addition, the Activity in data set [3] was 125 mg/kg.
Turning to `O=C(NO)c1ccccc1` [BENZOHYDROXAMATE], in data set [1], the ID50 amounted to 400 µM. Besides, the T/C in [2] is 144%. Moreover, the Activity in data set [3] stood at 500 mg/kg.
Taken in the same sequence, the figures for `NC(=O)NO` [HYDROXYUREA] were 500 µM, 162% and 2500 mg/kg.
With `O=C(NO)c1cc(O)c(O)c(O)c1`, the T/C in [4] was 147%; in data set [12], 153%; in data set [21] it was 168%; in [22] it was 189%; in [2], 153%; in [13], 125%. Also, the values for the T/C in data set [23], in data set [14] and in data set [24] were 172%, 56% and 151%, respectively. In addition, the ID50 in [1] turned out to be 10 µM. Moreover, the Activity in data set [3] came to 400 mg/kg.
As to `Nc1ccccc1C(=O)NO`, in [1], the ID50 amounted to 120 µM. For the same compound, in data set [2], the T/C worked out at 150%. Moreover, the Activity in data set [3] is 500 mg/kg.
Turning to `Nc1ccc(C(=O)NO)c(O)c1`, the ID50 in data set [1] came to 200 µM. In addition, the T/C in data set [2] is listed as 115%. Besides, the Activity in data set [3] worked out at 1000 mg/kg.
Consider `O=C(NO)c1c(O)cccc1O`, for which the ID50 in [1] came to 100 µM.
